KCNK9 block – human KCNK9 channel inhibition. Q9NPC2. HEK293 KCNK9, FluxOR thallium flux fluorescence; stronger effect = lower value. B-score at 10 µM. 1.2% of 310,000 active;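 active = ratio B-score over 3 SD below the library mean, with starting fluorescence within 5 SD of its mean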;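 note: negative B-score means less thallium flux so channel inhibition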
KCNK3 block – human KCNK3 channel inhibition, primary screen | CHO-KCNK3 thallium flux, FluxOR fluorescence; stronger effect = lower value | O14649 | AID 602410 | 0.84% of 340,000 active | B-score at 10 µM;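 active = B-score under library mean minus 4 SD, starting fluorescence ratio at most library mean plus 5 SD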;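 note: more negative B-score means stronger inhibition of thallium flux through KCNK3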
hERG protect – shields human hERG channel from block by proarrhythmic agents; Q12809; CHO-hERG, FluxOR thallium flux, dofetilide IC70 present; activation (rescue from dofetilide block), less the hit threshold, % at 10 µM; 0.51% of 310,000 active; AID 1511;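 active = activation above the mean of controls blocked by dofetilide plus 5 SD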;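 note: thallium influx through hERG after potassium depolarization seen as dye fluorescence rise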
KCNQ1 act – potentiators or activators of human KCNQ1 potassium channel; P51787; CHO-K1 KCNQ1, thallium flux FluxOR fluorescence; stronger effect = higher value; B-score at 10 µM; 0.35% of 310,000 active; AID 2648;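 active = fluorescence ratio B-score, a plate-corrected score, at least three library SD, with initial intensity B-score within 5 SD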
Target sequence (P51787 whole entry, looked up): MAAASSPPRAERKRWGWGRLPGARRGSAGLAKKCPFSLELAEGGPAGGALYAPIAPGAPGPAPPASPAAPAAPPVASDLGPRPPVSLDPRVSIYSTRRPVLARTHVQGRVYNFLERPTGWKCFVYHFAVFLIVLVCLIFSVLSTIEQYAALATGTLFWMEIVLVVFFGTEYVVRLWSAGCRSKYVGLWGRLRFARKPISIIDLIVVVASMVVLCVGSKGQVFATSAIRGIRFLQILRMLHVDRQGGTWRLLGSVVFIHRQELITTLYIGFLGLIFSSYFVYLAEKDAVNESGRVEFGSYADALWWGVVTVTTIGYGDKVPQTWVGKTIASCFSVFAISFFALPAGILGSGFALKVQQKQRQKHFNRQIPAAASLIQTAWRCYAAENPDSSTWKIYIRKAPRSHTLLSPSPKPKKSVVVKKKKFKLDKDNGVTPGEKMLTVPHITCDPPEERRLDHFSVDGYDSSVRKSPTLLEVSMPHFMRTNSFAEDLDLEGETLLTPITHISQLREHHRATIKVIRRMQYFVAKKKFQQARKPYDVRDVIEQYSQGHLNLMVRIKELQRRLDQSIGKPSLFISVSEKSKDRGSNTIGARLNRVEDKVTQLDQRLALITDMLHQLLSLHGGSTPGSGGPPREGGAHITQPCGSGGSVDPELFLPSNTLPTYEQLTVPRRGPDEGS
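Material: CHO-K1 cells stably expressing KCNQ1. Medium: assay buffer for compound exposure, DMSO matched across wells. Reagent: K+/Tl+ depolarizing stimulus. Compound dosing: single-concentration screen. Times: 37 °C overnight plating, 90-min dark dye load, 20-min compound pretreatment. Technique: FluxOR Tl+ flux fluorescence.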
KCNQ1 inh – human KCNQ1 channel inhibition. 1.3% of 310,000 active. P51787. AID 2642. CHO-K1 KCNQ1, FluxOR thallium flux fluorescence; stronger effect = higher value. B-score at 10 µM;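 active = compounds whose thallium flux B-score, printed positive for inhibition, exceeds three library SD while starting fluorescence stays within three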;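 note: channel opened by potassium depolarization with thallium stimulus after 20 min compound exposure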
Kir21 block – blocks the mouse Kir2.1 inward-rectifier potassium channel; P35561; HEK293-Kir2.1, FluxOR thallium flux fluorescence; stronger effect = lower value; B-score at 10 µM; 0.85% of 310,000 active; AID 1672;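 active = fluorescence ratio B-score at or below minus 3 SD of library scores, with starting-brightness B-score within 2 SD, cut at about -4.2 in these data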;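 note: channel flux triggered by added potassium and thallium sulfate stimulus; B-score of peak minus minimum fluorescence over baseline after thallium stimulus; more negative B-score means stronger Kir2.1 block with less thallium influx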
KCNK9 inh conf – confirmation of human KCNK9 potassium channel inhibitors | 43% of 4,900 active | shares compounds with KCNK9 block | HEK293 KCNK9 cells, FluxOR thallium flux fluorescence | inhibition, % at 10 µM;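 active = thallium signal inhibited by more than 5 SD of the compound-free buffer control wells, on both duplicate plates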;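 note: 0% = assay buffer control wells without compound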
Kir21 sel – selectivity of KCNK9 modulators against mouse Kir2.1. shares compounds with KCNK9 block. Kir2.1 cells, FluxOR thallium flux fluorescence. 4% of 4,900 active. inhibition, % at 10 µM;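 active = thallium signal drop more than 5 SD beyond the mean of the no-compound control wells, seen in both duplicate plates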;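 note: signal is fluorescence rise after thallium addition divided by baseline fluorescence; plate controls were assay buffer only for no effect and full block by chlorpromazine control for full effect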
KCNK9 uninduced – second counter-screen for KCNK9 modulators: effect in non-induced cells; AID 492997; shares compounds with KCNK9 block; non-induced KCNK9-HEK293, FluxOR thallium flux; inhibition, % at 10 µM; 40% of 4,900 active;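 active = thallium signal drop beyond 5 SD of the untreated control mean, on both duplicate plates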;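 note: plate controls were buffer only IC0 wells for no effect and SID17386958 at its maximal inhibitory level for full effect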
KCNK3 inh conf – human KCNK3 channel inhibition, confirmation assay | shares compounds with KCNK3 block | CHO-KCNK3 thallium flux, FluxOR fluorescence; 0% buffer, 100% carvedilol maximal block | ratio percent of control, % at 10 µM | 99% of 2,400 active;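 active = ratio percent of control, averaged over triplicates, above buffer control mean plus 5 SD, cut at about 64% in these data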;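 note: ratio is the fluorescence rise from min to max over baseline after thallium stimulus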
KCNK3 noninduced – activity in cells without induced KCNK3 expression; non-induced KCNK3 parental cells, FluxOR thallium flux; stronger effect = lower value; 40% of 2,400 active; shares compounds with KCNK3 block; thallium flux ratio (lower = more inhibition) at 10 µM;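 active = thallium flux ratio, averaged over three wells, more than 5 SD below the buffer control mean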;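 note: host cells are CHO cells without KCNK3 induction; ratio is peak minus trough fluorescence over baseline then normalized to buffer controls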
Starred values were filed as active, the others as inactive; i = inactive; / = no result given. An excerpt weighted towards active compounds, which were near 3.8% of everything screened.

SMILES | KCNK9 block | KCNK3 block | hERG protect | KCNQ1 act | KCNQ1 inh | Kir21 block | KCNK9 inh conf | Kir21 sel | KCNK9 uninduced | KCNK3 inh conf | KCNK3 noninduced
Cc1c(C(=O)OC(C)C(=O)N(C)Cc2ccccc2)oc2ccccc12 (stereo not drawn) | / | -12* | / | / | / | / | / | / | / | 77* | i
Cc1ccc(COn2c(-c3ccc(Cl)cc3Cl)nc3ncccc32)cc1 | -11* | -9.6* | -15 | i | i | -5.1* | 56%* | i | 42%* | 120* | 0.15*
CCOc1ccccc1NC(=O)CSc1nnc(-c2ccco2)n1Cc1ccco1 | i | i | -4 | i | i | -4 | / | / | / | / | /
COc1ccc(-c2ccc(SCC(=O)c3ccc(F)cc3)nn2)cc1OC | -15* | -9.8* | -19 | i | i | -0.66 | 64%* | i | i | 118* | i
COc1ccccc1C(C)NCC(=O)Nc1c(F)cccc1F (stereo not drawn) | i | i | -20 | i | i | -0.6 | / | / | / | / | /
CC(C)C1Cc2c(sc(NC(=S)NC(=O)c3ccccc3)c2C#N)CO1 (stereo not drawn) | i | i | -11 | i | i | 0.27 | / | / | / | / | /
Cc1cc(C(=O)Nc2ccncc2)c2ccccc2n1 | i | i | -7 | i | i | 0.12 | / | / | / | / | /
C/C(=N\NC(=O)c1c[nH]c2ccccc12)c1ccccn1 | i | i | -14 | i | i | -1.2 | / | / | / | / | /
Clc1ccccc1C(c1ccccc1)(c1ccccc1)n1ccnc1 | -18* | -11* | -14 | i | i | -0.68 | / | / | / | 129* | 0.13*
CC(Oc1ccc(Cl)cc1Cl)c1nc(-c2ccc(NC(=O)c3ccco3)cc2)no1 (stereo not drawn) | -13* | -8.8* | -10 | i | i | 1.5 | 53%* | i | 34%* | 121* | 0.15*
COC(=O)c1cccc(C(=O)N2CCCC(Nc3ccc(C)c(C)c3)C2)c1 (stereo not drawn) | i | i | -10 | i | i | -1.8 | i | i | i | / | /
CCCn1c2c(c(O)c(C(=O)Nc3ncccc3C)c1=O)CCCC2 | i | i | -14 | i | i | 0.9 | / | / | / | / | /
CC(C)n1cc(CNC(=O)C2CCC(=O)N(Cc3ccccc3F)C2)cn1 (stereo not drawn) | i | i | -5 | i | i | -0.26 | / | / | / | / | /
Cc1ccc(N(CC(=O)NC2CCCCC2)C(=O)CCCC(=O)Nc2ccccn2)cc1 | i | i | -11 | i | i | -0.48 | / | / | / | / | /
O=C(O)/C(=C\c1ccc(Br)cc1)NC(=O)c1cccs1 | i | i | -11 | i | i | 1.1 | / | / | / | / | /
CCCc1nc(SCC(=O)N2c3ccccc3CC2C)c2c(C)c(C)sc2n1 (stereo not drawn) | i | i | -7 | i | i | -0.37 | i | i | i | / | /
Cc1cccc(NC(=O)CN2CCc3cc4c(cc3C2)OCCCO4)c1 | i | i | -8 | i | i | 0.45 | i | i | i | / | /
CC1CC(C)CN(S(=O)(=O)c2ccc(C(=O)NNC(=O)c3ccccc3F)cc2)C1 (stereo not drawn) | / | i | / | / | / | / | / | / | / | / | /
COc1ccc(-c2nc3ccccn3c2NCc2ccc3c(c2)OCO3)cc1 | -9.6* | -9.7* | -23 | i | i | -1.9 | 48%* | i | i | 110* | i
Cc1cccc(C)c1NC(=S)Nc1ccc(Cl)c(Cl)c1 | -9.1* | -12* | -14 | i | 8* | -0.49 | 48%* | i | i | 86* | 0.14*
Cn1c2ccccc2c(=O)c2c(=O)n(-c3ccccc3)c(-c3ccc(C(C)(C)C)cc3)nc21 | -12* | -8.9* | -11 | i | i | 1.2 | 34%* | i | i | 130* | 0.099*
CCC(C(=O)O/N=C(\N)c1cccc(C)c1)c1ccccc1 (stereo not drawn) | -9.3* | -15* | -13 | i | i | -0.41 | 34%* | i | 24%* | 127* | 0.15*
C/C(=N\NC(=O)c1ccc(-n2cnnn2)cc1)c1ccc(C)cc1 | / | i | / | / | / | / | / | / | / | / | /
O=C(CSC1=N/C(=C/c2ccco2)C(=O)N1c1ccc(OC(F)F)cc1)NC1CCS(=O)(=O)C1 (stereo not drawn) | i | -8.9* | -10 | i | i | -0.2 | / | / | / | 83* | i
Cc1ccc(C(=O)N[C@H](C(=O)Nc2ccc(N3CCOCC3)cc2)C(C)C)cc1 | / | i | / | / | / | / | / | / | / | / | /
SMILES | KCNK9 block | KCNK3 block | hERG protect | KCNQ1 act | KCNQ1 inh | Kir21 block | KCNK9 inh conf | Kir21 sel | KCNK9 uninduced | KCNK3 inh conf | KCNK3 noninduced
Cc1ccc2c(c1)c(-c1csc(N)n1)c(C)n2C | i | i | -3 | i | i | -1.7 | / | / | / | / | /
Cn1ncc(C#N)c1/N=C/N(Cc1ccccc1)Cc1ccccc1 | -15* | -8.9* | -11 | i | i | 0.37 | 36%* | i | 29%* | 114* | 0.16*
CCOC(=O)N1CCN(C(=O)CCc2ccc(S(=O)(=O)NC(C)(C)C)cc2)CC1 | i | i | -4 | i | i | -0.06 | / | / | / | / | /
CCC(=O)Nc1cccc(C(=O)/C=C/c2cc(Br)ccc2OC)c1 | -10* | -9.3* | -10 | i | i | -0.51 | 38%* | i | 30%* | 138* | i
Cn1cc(/C=C(\C#N)C(=O)Nc2ccccc2O)c2ccccc21 | i | i | -3 | i | i | 1.5 | / | / | / | / | /
Cc1ccc(C)c(C2=NNC(=O)CC2)c1 | i | i | -12 | i | i | -1.3 | / | / | / | / | /
CC1Cc2ccccc2N1S(=O)(=O)c1cccc(C(=O)NCc2ccccn2)c1 (stereo not drawn) | / | i | / | / | / | / | / | / | / | / | /
O=C(c1cccc(S(=O)(=O)N2CCc3ccccc3C2)c1)N1CCN(c2ccccc2)CC1 | i | i | -6 | i | i | -0.18 | / | / | / | / | /
COc1ccccc1NC(=O)CC(c1ccc(F)cc1)c1ccco1 (stereo not drawn) | -10* | i | -10 | i | i | -0.25 | 36%* | i | 30%* | 121* | 0.15*
Cc1nc(N2CCC(C)CC2)c2c(C)c(C(=O)Nc3cccc(C(F)(F)F)c3)sc2n1 | i | -9.4* | -9 | i | 13* | 1.4 | i | i | 30%* | 126* | 0.13*
